Results from ChEMBL document CHEMBL1146195, “Use of novel boronic acid transition state inhibitors to probe substrate affinity in SHV-type extended-spectrum beta-lactamases” (Antimicrob Agents Chemother, 2007).
Substitutions are numbered along the chain they refer to.

Legend:
Beta-lactamase SHV-1 = biological target: T1, Beta-lactamase SHV-1 (Escherichia coli, UniProt P0AD63); experiment: Binding affinity at Beta-lactamase SHV1 expressed in Escherichia coli DH10B cells
T1 sequence (P0AD63 whole entry): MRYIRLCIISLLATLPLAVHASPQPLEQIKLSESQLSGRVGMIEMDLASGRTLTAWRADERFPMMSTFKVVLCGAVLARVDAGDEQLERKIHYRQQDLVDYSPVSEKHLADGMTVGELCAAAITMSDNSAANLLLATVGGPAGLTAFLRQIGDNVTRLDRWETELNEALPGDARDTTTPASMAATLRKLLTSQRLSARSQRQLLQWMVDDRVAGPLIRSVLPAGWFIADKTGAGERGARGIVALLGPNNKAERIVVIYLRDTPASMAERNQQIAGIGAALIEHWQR
In short: (§1)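 SHV-1 cloned in pBCSK(−), expressed in E. coli DH10B and purified; purity checked by SDS-PAGE. Ki found by competing increasing inhibitor concentrations against nitrocefin at 4–6 × Km in continuous spectrophotometric assays at room temperature. Percent inhibition was fitted to an equation using the nitrocefin Km.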

[1] = Binding affinity at Beta-lactamase D104K expressed in Escherichia coli DH10B cells
In short: as §1, with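 “Enzyme” for “SHV-1”, “DH10B, purified, then further purified by size-exclusion HPLC;” for “DH10B and purified;”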

[2] = Binding affinity at Beta-lactamase D104K G238S expressed in Escherichia coli DH10B cells
In short: as §1, with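 “Enzyme” for “SHV-1”, “DH10B, purified, then further purified by size-exclusion HPLC;” for “DH10B and purified;”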

[3] = Binding affinity at Beta-lactamase SHV2 G238S expressed in Escherichia coli DH10B cells
In short: as §1, with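 “Enzyme” for “SHV-1”, “DH10B, purified, then further purified by size-exclusion HPLC;” for “DH10B and purified;”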

[4] = biological target: T2, SHV-5 extended spectrum beta-lactamase (Escherichia coli, UniProt Q6REX6); experiment: Binding affinity at Beta-lactamase SHV5 expressed in Escherichia coli DH10B cells
T2 sequence (Q6REX6 whole entry): T1 sequence (P0AD63 whole entry) with L31Q, T231N, G234S, E235K, S265N
In short: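 Purified SHV-5 enzyme, expressed in E. coli DH10B from pBCSK(−); purity checked by SDS-PAGE. Ki from continuous spectrophotometric competition assays at room temperature: increasing inhibitor concentrations against nitrocefin at 4 to 6 times its Km. Percent inhibition fitted using the nitrocefin Km. Inhibition mode from full progress curves at varied nitrocefin, without inhibitor and at two inhibitor concentrations.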

With `CC(=O)NCB(O)O` [ACETAMIDOMETHYLBORONIC ACID] the Ki (Beta-lactamase SHV-1) was 300 µM, the Ki [1] was 190 µM and the Ki [2] was 300 µM. The Ki [3] was 330 µM and the Ki [4] was 360 µM.

With `CO/N=C(\C(=O)NCB(O)O)c1csc(N)n1` [CEFOTAXIME BATSI] the Ki (Beta-lactamase SHV-1) was 8.9 µM, the Ki [1] was 5 µM and the Ki [2] was 1.1 µM. For the same molecule, the Ki [3] was 3.4 µM and the Ki [4] was 5 µM.

Molecule `CC(C)(O/N=C(\C(=O)NCB(O)O)c1csc(N)n1)C(=O)O` [CEFTAZIDIME BATSI] has a Ki (Beta-lactamase SHV-1) of 2.2 µM, a Ki [1] of 0.7 µM and a Ki [2] of 4.5 µM. It also gave a Ki [3] of 6.8 µM and a Ki [4] of 4.5 µM.
